Results: ChEMBL document CHEMBL1143009, “D- and L-2',3'-didehydro-2',3'-dideoxy-3'-fluoro-carbocyclic nucleosides: synthesis, anti-HIV activity and mechanism of resistance” (J Med Chem, 2007)
pEC50: −log10 of the molar value.

Legend:
[1] = tested on: PBMC; test: Cytotoxicity against human PBMC; assay type: cell-based
[2] = tested on: Vero; test: Cytotoxicity against African green monkey Vero cells; assay type: cell-based; conditions: chlorocebus sabaeus
[3] = tested on: Human immunodeficiency virus 1; test: Antiviral activity against HIV1 LAV1 in human PBM cells by RT assay; assay type: functional, organism-based; conditions: for pEC50 / EC90: Human immunodeficiency virus 1, LAV1, PBMC
Method in brief: (§1)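 Human PBM cells were infected with HIV-1. The strain was LAI by default, or xxBRU where indicated. Antiviral activity was reported as EC50 and EC90.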

[4] = tested on: Human immunodeficiency virus 1; test: Antiviral activity against lamivudine-resistant HIV1 M184V mutant in human PBMC cells by RT assay; assay type: functional, organism-based
Method in brief: (§2)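 Human PBM cells infected with lamivudine-resistant HIV-1 M184V and, in parallel, wild-type HIV-1 (xxBRU where footnoted, otherwise LAI). EC50 was determined for each virus, and the mutant EC50 was divided by the wild-type EC50. Carbovir served as positive control.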

[5] = tested on: Human immunodeficiency virus 1; test: Antiviral activity against HIV1 xxBRU in human PBM cells by RT assay; assay type: functional, organism-based; method in brief: as §1
[6] = tested on: Human immunodeficiency virus 1; test: Ratio of EC50 for lamivudine-resistant HIV1 M184V mutant to EC50 for HIV1 […]; assay type: functional; method in brief: as §2
[7] = Human immunodeficiency virus 1, PBMC
[8] = Human immunodeficiency virus 1, xxBRU, PBMC

With `Nc1ccn([C@H]2C=C(F)[C@H](CO)C2)c(=O)n1` the Activity [1] was over 100 µM, the Activity [2] was over 100 µM and the ED90 [3] was over 100 µM. It also gave a pEC50 [3] of under 4.00.

For `OC[C@H]1C[C@H](n2cnc3c(O)ncnc32)C=C1F`, the Activity [1] was over 100 µM, the Activity [2] was over 100 µM and the ED90 [3] was over 100 µM. For the same compound, the pEC50 [3] was under 4.00.

`Nc1nc2c(ncn2[C@@H]2C[C@@H](CO)C(F)(F)C2)c(=O)[nH]1` was tested, and the Activity [1] was over 100 µM, the Activity [2] was over 100 µM and the ED90 [3] was over 100 µM. For the same compound, the pEC50 [3] was under 4.00.

In the case of `Cc1cn([C@H]2C=C(F)[C@H](CO)C2)c(=O)[nH]c1=O`, the Activity [1] was over 100 µM, the Activity [2] was over 100 µM and the pEC50 [3] was 4.16. It also gave an EC90 [3] of over 100 µM.

`Nc1ncnc2c1ncn2[C@H]1C=C(F)[C@H](CO)C1` was tested, and the Activity [1] was over 100 µM, the Activity [2] was over 100 µM and the pEC50 [3] was 4.83. It also gave an EC90 [3] of 40.6 µM.

Compound `Cc1cn([C@@H]2C[C@@H](CO)C(F)(F)C2)c(=O)[nH]c1=O` has an Activity [1] of over 100 µM, an Activity [2] of over 100 µM and an ED90 [3] of over 100 µM. For the same compound, the pEC50 [3] was under 4.00.

`Nc1nc2c(ncn2[C@H]2C=C[C@@H](CO)C2)c(=O)[nH]1` [CARBOVIR] was tested, and the pEC50 [4, 7] was 6.70, the EC90 [4, 7] was 1.1 µM and the ED90 [5] was 0.27 µM. It also gave a pEC50 [5, 8] of 7.06 and a Ratio [6] of 2.3.

`Nc1nc2c(ncn2[C@H]2C=C(F)[C@H](CO)C2)c(=O)[nH]1` gave an ED90 [4] of 14.9 µM, a pEC50 [4, 7] of 5.42 and an Activity [1] of 21.1 µM. The pEC50 [5, 8] was 7.01, the EC90 [5, 8] was 0.58 µM and the Activity [2] was over 100 µM. It also gave a pEC50 [3] of 6.39, an EC90 [3] of 2.8 µM and a Ratio [6] of 38.8.

In the case of `Nc1ccn([C@@H]2C[C@@H](CO)C(F)(F)C2)c(=O)n1`, the Activity [1] was over 100 µM, the Activity [2] was over 100 µM and the ED90 [3] was over 100 µM. It also gave a pEC50 [3] of under 4.00.

`OC[C@@H]1C[C@@H](n2cnc3c(O)ncnc32)C=C1F` showed an Activity [1] of over 100 µM, an Activity [2] of over 100 µM and an ED90 [3] of over 100 µM. For the same compound, the pEC50 [3] was under 4.00.

With `Cc1cn([C@@H]2C=C(F)[C@@H](CO)C2)c(=O)[nH]c1=O` the Activity [1] was over 100 µM, the Activity [2] was over 100 µM and the pEC50 [3] was 5.19. The EC90 [3] was over 100 µM.

`Nc1ncnc2c1ncn2[C@@H]1C=C(F)[C@@H](CO)C1` showed an Activity [1] of over 100 µM, an Activity [2] of over 100 µM and a pEC50 [3] of 4.99. The EC90 [3] was 33.5 µM.

Work on `Nc1nc2c(ncn2[C@@H]2C=C(F)[C@@H](CO)C2)c(=O)[nH]1` yielded an Activity [1] of over 100 µM, an Activity [2] of over 100 µM and a pEC50 [3] of 4.68. The EC90 [3] was over 100 µM.

In the case of `Nc1ccn([C@@H]2C=C(F)[C@@H](CO)C2)c(=O)n1`, the Activity [1] was over 100 µM, the Activity [2] was over 100 µM and the pEC50 [3] was 5.15. It also gave an EC90 [3] of 72 µM.

With `Nc1ncnc2c1ncn2[C@@H]1C[C@@H](CO)C(F)(F)C1` the Activity [1] was 95.1 µM, the Activity [2] was over 100 µM and the ED90 [3] was over 100 µM. The pEC50 [3] was under 4.00.

`OC[C@@H]1C[C@@H](n2cnc3c(O)ncnc32)CC1(F)F` showed an Activity [1] of over 100 µM, an Activity [2] of over 100 µM and an ED90 [3] of over 100 µM. It also gave a pEC50 [3] of under 4.00.
